In ChEMBL document CHEMBL4765336, “Discovery of coumarin derivatives as potent and selective cyclin-dependent kinase 9 (CDK9) inhibitors with high antitumour activity” (Eur J Med Chem, 2020):

Legend:
NCI-N87 = test: Antiproliferative activity against human NCI-N87 cells assessed as inhibition of cell growth incubated for 72 hrs by Celltiter-Glo luminescent assay; assay type: functional, cell-based; settings: NCI-N87, 72 h
Outline: (§1)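 Cells seeded in growth medium and held overnight at 37 °C; medium-only wells served as background. DMSO stocks were diluted in medium to 3× final and added; cells incubated 72 h at 37 °C, 5% CO2. Viability read by CellTiter-Glo luminescence after 60 min at room temperature. IC50 from curve fit, mean of duplicate.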

[1] = target: Voltage-gated inwardly rectifying potassium channel KCNH2 (Homo sapiens, UniProt Q12809); test: Inhibition of fluorescently labeled tracer binding to human ERG by competitive binding assay
Outline: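 Fluorescent tracer competition assay against a membrane preparation containing hERG.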

MV4-11 [2] = test: Antitumor activity against human MV4-11 cells xenografted in iv dosed BALB/c nude mouse assessed as tumor growth inhibition administered once daily for 21 days and measured twice per week by vernier caliper method; assay type: functional, organism-based; settings: dose 10-40 mg/kg, time 21.0 day
[3] = AUC (0 to infinity) in ICR mouse at 2 mg/kg, iv measured up to 24 hrs by LC-MS/MS analysis; assay type: ADME, organism-based; design: route intravenous, dose 2 mg/kg, time <=24; settings: in vivo
[4] = Clearance in ICR mouse at 2 mg/kg, iv measured up to 24 hrs by LC-MS/MS analysis; assay type: ADME, organism-based; settings: in vivo
Outline: (§2)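 Male ICR mice (25.1–28.8 g, n=9), fasted 12 h, given a single i.v. dose of 2.0 mg/kg at 0.4 mg/mL in DMSO/PEG200/saline (1:1:3). Blood sampled at 0, 0.083, 0.25, 0.5, 1, 2, 4, 8, 24 h. Plasma ACN-precipitated and quantified by LC-MS/MS. Parameters derived from composite mean plasma concentration-time data.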

[5] = Metabolic stability in human liver microsomes assessed as half life at 1 uM incubated up to 60 mins in presence of NADPH by LC-MS/MS analysis; assay type: ADME, Microsome
Outline: (§3)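 Liver microsomes (0.5 mg/mL) incubated at 37 °C with compound at 1.0 μM final, 3 mM MgCl2 and 1 mM NADPH in 100 mM PBS pH 7.4. Samples taken at 0, 5, 15, 30, 60 min; remaining parent measured by LC-MS/MS. k = −slope, T1/2 = 0.693/k, CLint = k/microsomal protein concentration. Midazolam served as control.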

PANC-1 = test: Antiproliferative activity against human PANC-1 cells assessed as inhibition of cell growth incubated for 72 hrs by Celltiter-Glo luminescent assay; assay type: functional, cell-based; settings: PANC-1, 72 h; outline: as §1
[6] = Metabolic stability in dog liver microsomes assessed as half life at 1 uM incubated up to 60 mins in presence of NADPH by LC-MS/MS analysis; assay type: ADME, Canis lupus familiaris, Microsome; outline: as §3
[7] = Metabolic stability in monkey liver microsomes assessed as half life at 1 uM incubated up to 60 mins in presence of NADPH by LC-MS/MS analysis; assay type: ADME, Macaca mulatta, Microsome; settings: rhesus monkey; outline: as §3
MDA-MB-231 = test: Antiproliferative activity against human MDA-MB-231 cells assessed as inhibition of cell growth incubated for 72 hrs by Celltiter-Glo luminescent assay; assay type: functional, cell-based; settings: MDA-MB-231, 72 h; outline: as §1
MV4-11 [8] = test: Antitumor activity against human MV4-11 cells xenografted in Balb/c nude mouse assessed as tumor growth inhibition at 40 mg/kg, iv administered once daily for 21 days and measured twice a week by vernier caliper method relative to control; assay type: functional; settings: MV4-11, iv, 504 h, time 21 day, read-out: TGI
CDK3/Cyclin E = CDK3/Cyclin E (Homo sapiens, UniProt Q00526); test: Inhibition of CDK3/Cyclin E (unknown origin) preincubated for 20 mins followed by ATP addition and measured after 120 mins in presence of [33P-gamma] ATP by hotspot kinase assay; assay type: protein-complex assay
Outline: (§4)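 Radiometric filter-binding assay: kinase and substrate in 20 mM Hepes pH 7.5, 10 mM MgCl2, 1 mM EGTA, 0.02% Brij35, 0.02 mg/mL BSA, 0.1 mM Na3VO4, 2 mM DTT, 1% DMSO. Compound (top 1/10/27 μM, 3-fold serial dilutions) preincubated 20 min at 25 °C. ATP plus [γ-33P]ATP added to 10 μM final, reacted 120 min at 25 °C. IC50 from curve fit, duplicate mean.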

A-375 = test: Antiproliferative activity against human A-375 cells assessed as inhibition of cell growth incubated for 72 hrs by Celltiter-Glo luminescent assay; assay type: functional, cell-based; settings: A-375, 72 h; outline: as §1
CDK2/Cyclin A2 = CDK2/Cyclin A2 (Homo sapiens, UniProt P24941); test: Inhibition of CDK2/Cyclin A (unknown origin) preincubated for 20 mins followed by ATP addition and measured after 120 mins in presence of [33P-gamma] ATP by hotspot kinase assay; assay type: protein-complex assay; outline: as §4
[9] = AUC (0 to t) in ICR mouse at 2 mg/kg, iv measured up to 24 hrs by LC-MS/MS analysis; assay type: ADME, organism-based; design: route intravenous, dose 2 mg/kg, time <=24; settings: in vivo
[10] = Metabolic stability in monkey liver microsomes assessed as intrinsic clearance at 1 uM incubated up to 60 mins in presence of NADPH by LC-MS/MS analysis; assay type: ADME, Macaca mulatta, Microsome; settings: rhesus monkey, read-out: CLH; outline: as §3
[11] = Half life in ICR mouse at 2 mg/kg, iv measured up to 24 hrs by LC-MS/MS analysis; assay type: ADME, organism-based; settings: in vivo; outline: as §2
[12] = target: Cyclin-dependent kinase 4/cyclin D1 (Homo sapiens, UniProt P11802); test: Inhibition of CDK4/Cyclin D1 (unknown origin) preincubated for 20 mins followed by ATP addition and measured after 120 mins in presence of [33P-gamma] ATP by hotspot kinase assay; assay type: protein-complex assay; outline: as §4
[13] = Tmax in ICR mouse at 30 mg/kg, po measured up to 24 hrs by LC-MS/MS analysis; assay type: ADME, organism-based; settings: in vivo
Outline: (§5)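 Male ICR mice (25.1–28.8 g, n=9), fasted overnight (12 h), single oral gavage 30 mg/kg as 3 mg/mL in 0.5% CMC-Na with 0.2% Tween 80. Venous blood drawn into EDTA-K2 at 0, 0.25, 0.5, 1, 2, 4, 8, 24 h. Plasma protein-precipitated with ACN and run on LC-MS/MS (C18, formic acid/ACN). Noncompartmental parameters taken from composite mean concentration-time data.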

[14] = target: Cyclin-dependent kinase 1/cyclin B1 (Homo sapiens, UniProt P06493); test: Inhibition of CDK1/Cyclin B (unknown origin) preincubated for 20 mins followed by ATP addition and measured after 120 mins in presence of [33P-gamma] ATP by hotspot kinase assay; assay type: protein-complex assay; outline: as §4
[15] = Cmax in ICR mouse at 30 mg/kg, po measured up to 24 hrs by LC-MS/MS analysis; assay type: ADME, organism-based; design: route oral, dose 30 mg/kg, time <=24; settings: in vivo; outline: as §5
[16] = AUC (0 to t) in ICR mouse at 30 mg/kg, po measured up to 24 hrs by LC-MS/MS analysis; assay type: ADME, organism-based; design: route oral, dose 30 mg/kg, time <=24; settings: in vivo; outline: as §5
A549 = test: Antiproliferative activity against human A549 cells assessed as inhibition of cell growth incubated for 72 hrs by Celltiter-Glo luminescent assay; assay type: functional, cell-based; settings: A549, 72 h; outline: as §1
SW-620 = test: Antiproliferative activity against human SW-620 cells assessed as inhibition of cell growth incubated for 72 hrs by Celltiter-Glo luminescent assay; assay type: functional, cell-based; settings: SW-620, 72 h; outline: as §1
[17] = Metabolic stability in rat liver microsomes assessed as intrinsic clearance at 1 uM incubated up to 60 mins in presence of NADPH by LC-MS/MS analysis; assay type: ADME, Microsome; settings: read-out: CLH; outline: as §3

Voltage-gated inwardly rectifying potassium channel KCNH2, sequence (Q12809 whole entry): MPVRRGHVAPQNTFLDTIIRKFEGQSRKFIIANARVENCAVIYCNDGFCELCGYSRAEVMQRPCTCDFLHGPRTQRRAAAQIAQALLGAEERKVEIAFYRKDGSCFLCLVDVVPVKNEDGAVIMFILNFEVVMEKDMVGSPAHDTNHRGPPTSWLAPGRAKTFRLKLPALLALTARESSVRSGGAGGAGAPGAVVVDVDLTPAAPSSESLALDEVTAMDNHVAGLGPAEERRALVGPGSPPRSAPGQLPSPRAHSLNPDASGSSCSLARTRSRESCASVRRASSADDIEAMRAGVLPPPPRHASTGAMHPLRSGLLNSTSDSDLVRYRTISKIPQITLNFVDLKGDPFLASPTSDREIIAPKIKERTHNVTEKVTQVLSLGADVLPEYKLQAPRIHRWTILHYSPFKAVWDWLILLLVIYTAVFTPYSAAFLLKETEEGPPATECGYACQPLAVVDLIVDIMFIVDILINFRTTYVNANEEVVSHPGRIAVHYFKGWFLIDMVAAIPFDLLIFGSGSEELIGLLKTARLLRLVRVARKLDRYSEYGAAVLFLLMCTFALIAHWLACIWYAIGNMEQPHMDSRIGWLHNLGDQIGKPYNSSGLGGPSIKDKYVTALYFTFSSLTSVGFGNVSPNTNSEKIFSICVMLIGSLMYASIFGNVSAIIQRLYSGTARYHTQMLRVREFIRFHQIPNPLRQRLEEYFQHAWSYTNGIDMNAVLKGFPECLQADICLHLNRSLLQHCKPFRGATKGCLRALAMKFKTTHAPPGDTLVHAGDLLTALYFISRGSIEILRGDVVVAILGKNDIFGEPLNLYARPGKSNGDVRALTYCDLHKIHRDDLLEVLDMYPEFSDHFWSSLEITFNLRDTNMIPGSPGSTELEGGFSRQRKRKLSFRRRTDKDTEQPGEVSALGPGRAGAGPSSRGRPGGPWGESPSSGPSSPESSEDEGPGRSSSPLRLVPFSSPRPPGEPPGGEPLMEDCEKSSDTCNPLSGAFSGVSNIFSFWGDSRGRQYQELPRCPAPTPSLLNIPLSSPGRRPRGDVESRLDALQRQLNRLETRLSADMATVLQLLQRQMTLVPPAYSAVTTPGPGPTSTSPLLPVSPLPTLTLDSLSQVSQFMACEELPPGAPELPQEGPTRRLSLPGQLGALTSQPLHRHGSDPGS
CDK3/Cyclin E, sequence (P24864 whole entry): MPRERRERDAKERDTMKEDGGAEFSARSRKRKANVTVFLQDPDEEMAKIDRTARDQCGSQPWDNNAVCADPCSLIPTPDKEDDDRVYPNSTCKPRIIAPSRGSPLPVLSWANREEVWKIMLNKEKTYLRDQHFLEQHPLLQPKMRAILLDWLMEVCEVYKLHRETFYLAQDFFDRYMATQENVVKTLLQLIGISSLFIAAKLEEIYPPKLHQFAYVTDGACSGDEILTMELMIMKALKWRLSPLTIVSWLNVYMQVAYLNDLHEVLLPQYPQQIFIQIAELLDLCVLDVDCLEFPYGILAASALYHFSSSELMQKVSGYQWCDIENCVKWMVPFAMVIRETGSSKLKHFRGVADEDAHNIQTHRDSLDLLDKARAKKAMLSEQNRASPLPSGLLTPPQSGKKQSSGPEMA
CDK3/Cyclin E, sequence (Q00526 whole entry): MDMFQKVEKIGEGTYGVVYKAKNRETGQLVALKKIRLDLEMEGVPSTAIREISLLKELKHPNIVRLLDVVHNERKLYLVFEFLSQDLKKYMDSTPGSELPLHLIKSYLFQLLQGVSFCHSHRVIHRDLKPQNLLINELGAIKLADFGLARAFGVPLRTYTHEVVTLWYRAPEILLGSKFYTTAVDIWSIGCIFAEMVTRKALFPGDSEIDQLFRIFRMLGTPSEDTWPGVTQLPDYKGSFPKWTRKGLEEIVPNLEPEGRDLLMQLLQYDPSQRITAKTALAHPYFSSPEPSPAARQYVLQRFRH
Cyclin-dependent kinase 4/cyclin D1, sequence (P11802 whole entry): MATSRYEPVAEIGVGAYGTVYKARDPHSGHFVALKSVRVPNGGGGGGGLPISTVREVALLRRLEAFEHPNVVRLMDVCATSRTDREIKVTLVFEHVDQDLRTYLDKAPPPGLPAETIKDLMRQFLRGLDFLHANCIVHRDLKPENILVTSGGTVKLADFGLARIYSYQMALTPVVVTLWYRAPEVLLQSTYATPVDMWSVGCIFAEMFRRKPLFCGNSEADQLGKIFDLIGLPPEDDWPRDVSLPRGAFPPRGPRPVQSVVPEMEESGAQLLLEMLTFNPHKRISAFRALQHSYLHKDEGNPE
Cyclin-dependent kinase 4/cyclin D1, sequence (P24385 whole entry, further chain): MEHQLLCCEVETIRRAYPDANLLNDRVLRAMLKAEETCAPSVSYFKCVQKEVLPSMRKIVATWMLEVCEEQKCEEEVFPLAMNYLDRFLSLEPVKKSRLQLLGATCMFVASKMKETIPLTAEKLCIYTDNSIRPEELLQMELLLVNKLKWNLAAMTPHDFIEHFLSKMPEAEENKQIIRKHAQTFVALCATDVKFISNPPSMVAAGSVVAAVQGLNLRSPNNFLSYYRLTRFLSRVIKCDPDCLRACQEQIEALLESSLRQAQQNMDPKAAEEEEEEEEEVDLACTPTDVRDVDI
Cyclin-dependent kinase 1/cyclin B1, sequence (P06493 whole entry): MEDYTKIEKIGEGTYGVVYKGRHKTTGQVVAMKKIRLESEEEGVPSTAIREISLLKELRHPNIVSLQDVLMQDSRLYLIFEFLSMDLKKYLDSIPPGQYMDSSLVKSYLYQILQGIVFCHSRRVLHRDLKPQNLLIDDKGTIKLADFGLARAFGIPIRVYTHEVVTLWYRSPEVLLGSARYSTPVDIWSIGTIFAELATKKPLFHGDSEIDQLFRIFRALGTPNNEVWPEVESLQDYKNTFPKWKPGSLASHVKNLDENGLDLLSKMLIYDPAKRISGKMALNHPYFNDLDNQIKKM
Cyclin-dependent kinase 1/cyclin B1, sequence (P14635 whole entry, further chain): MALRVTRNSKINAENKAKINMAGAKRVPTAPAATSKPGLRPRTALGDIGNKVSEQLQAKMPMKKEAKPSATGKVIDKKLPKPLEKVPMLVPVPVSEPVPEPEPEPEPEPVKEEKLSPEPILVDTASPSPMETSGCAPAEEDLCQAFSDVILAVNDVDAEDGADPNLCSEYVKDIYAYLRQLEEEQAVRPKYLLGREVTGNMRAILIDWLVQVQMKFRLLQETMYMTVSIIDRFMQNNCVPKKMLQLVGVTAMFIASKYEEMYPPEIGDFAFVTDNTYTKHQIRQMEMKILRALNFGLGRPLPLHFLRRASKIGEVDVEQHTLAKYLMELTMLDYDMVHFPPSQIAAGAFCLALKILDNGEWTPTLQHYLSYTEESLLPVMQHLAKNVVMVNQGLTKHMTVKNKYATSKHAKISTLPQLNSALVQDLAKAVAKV

In the case of `COc1cc(F)ccc1-c1nc(Nc2ccc3c(N4CCOCC4)c(C(C)=O)c(=O)oc3c2)ncc1F`, the IC50 (NCI-N87) is reported as 0.6 µM, the IC50 [1] is reported as 10.1 µM and the Activity (MV4-11 [2]) is reported as “Dose-dependent effect”. It also gave an AUC(0-inf) [3] of 0.561 µg·h/mL, a clearance [4] of 3.56 L/h/kg and a half-life at 1 µM [5] of 35.7 min. It also gave an IC50 (PANC-1) of 0.3 µM, a half-life at 1 µM [6] of 14 min and a half-life at 1 µM [7] of 24.2 min. It also gave an IC50 (MDA-MB-231) of 0.23 µM, an inhibition in vivo at 40 mg/kg (MV4-11 [8]) of 100% and an IC50 (CDK3/Cyclin E) of 1.51 µM. For the same molecule, the IC50 (A-375) was 0.09 µM, the IC50 (CDK2/Cyclin A2) was 0.32 µM and the AUC(0-t) at 24 h [9] was 0.56 µg·h/mL. For the same molecule, the microsomal CLint at 1 µM [10] was 57.3 µL/min/mg, the half-life [11] was 13.8 min and the IC50 [12] was 0.471 µM. The Tmax [13] was 15 min, the IC50 [14] was 1.95 µM and the Cmax [15] was 0.665 µg/mL. For the same molecule, the AUC(0-t) at 24 h [16] was 1.2 µg·h/mL, the IC50 (A549) was 0.47 µM and the IC50 (SW-620) was 0.43 µM. It also gave a microsomal CLint at 1 µM [17] of 689 µL/min/mg.
